Measured values of several laboratories.
Each line is one published result; the experiments were not run side by side. Values after ≈ are worked out from the molar mass of the structure shown.

`N#Cc1ccc(-c2cc(COc3cc(C(F)(F)F)nc4ccccc34)on2)cc1` gave an IC50 of 43.7 µM (DND41; cell growth or viability, MTS; 72 h).
The MIC90 of `CC(=O)NC[C@H]1CN(c2ccc(N3CCOCC3)c(F)c2)C(=O)O1` is reported as 1 µg/mL (≈ 2.96 µM) (Streptococcus agalactiae; microbial growth; clinical isolate).
`FC(F)(F)c1cc(OCc2cc(-c3ccccc3)no2)c2ccccc2n1` has an IC50 of 65.2 µM (DND41; cell growth or viability, MTS; 72 h).
`OC(Cn1cncn1)(Cn1cncn1)c1ccc(F)cc1F` gave an MIC of 2 µM (Candida tropicalis; microbial growth, broth dilution; CGMCC2; 48 h).
`N#CC(=C1C=CC(=NOC(=O)OCc2ccccc2)C=C1)c1ccccc1` has an MFC of 256 µg/mL (≈ 718 µM) (Candida tropicalis; microbial killing, broth dilution; ATCC13803; 48 h).
For `CN[C@H](CC(C)C)C(=O)N[C@H]1C(=O)N[C@@H](CC(N)=O)C(=O)N[C@H]2C(=O)N[C@H]3C(=O)N[C@H](C(=O)N[C@H](C(=O)O)c4cc(O)cc(O)c4-c4cc3ccc4O)[C@H](O)c3ccc(c(Cl)c3)Oc3cc2cc(c3O[C@@H]2O[C@H](CO)[C@@H](O)[C@H](O)[C@H]2O[C@H]2C[C@](C)(N)[C@H](O)[C@H](C)O2)Oc2ccc(cc2Cl)[C@H]1O`, the MIC90 was 0.5 µg/mL (≈ 0.345 µM) (Streptococcus agalactiae; microbial growth; clinical isolate).
`CC(=O)ON=C1C=CC(=C(C#N)c2ccccc2)C=C1` has an MIC of 2 µg/mL (Candida tropicalis; microbial growth, broth dilution; ATCC13803; 48 h).
The MIC90 of `CC[C@H]1OC(=O)[C@H](C)[C@@H](O[C@H]2C[C@@](C)(OC)[C@@H](O)[C@H](C)O2)[C@H](C)[C@@H](O[C@@H]2O[C@H](C)C[C@H](N(C)C)[C@H]2O)[C@](C)(O)C[C@@H](C)/C(=N\OCOCCOC)[C@H](C)[C@@H](O)[C@]1(C)O` is reported as 8 µg/mL (≈ 9.56 µM) (Streptococcus agalactiae; microbial growth; clinical isolate).
For `CC(=O)N1CCN(c2ccc(OCC3COC(Cn4ccnc4)(c4ccc(Cl)cc4Cl)O3)cc2)CC1` (stereo not shown), the MIC was 8 µg/mL (Candida tropicalis; microbial growth, broth dilution; ATCC13803; 48 h).
For `O=c1cc(OCc2cc(-c3ccc(Cl)cc3Cl)no2)c2ccccc2o1`, the IC50 was > 100 µM (DND41; cell growth or viability, MTS; 72 h).
